Test results published in PMC8178987 (Chemical Science, 2020).

How the values were obtained:
Assay type in all cases: binding
gpPorA = assay: Single-channel recording of peptide interaction/translocation with gpPorA; conditions: for discrimination of R4 and R9 in competitive blocking: R4 10 µM, cis and R9 100 nM, 150 mM KCl
pPorA-C24 = conditions: subconductance pores; R6 1 µM cis; R9 0.5 µM; 150 mM KCl, pH 7.4
pPorA-A24 = assay: Single-channel recording of peptide interaction with pPorA-A24
How it was run: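 Single pores in planar lipid bilayers formed on an aperture prepainted with hexadecane in n-pentane (5 mg mL−1). Test peptide added to the cis side in 0.15 M KCl, 10 mM HEPES, pH 7.4, recorded at −5 and −20 mV. Current was digitally filtered at 4 and 7 kHz with an 8-pole Bessel filter. τoff came from dwell-time histograms.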

pPorA-K24 = assay: Single-channel recording of peptide interaction with pPorA-K24; conditions: for ion current blockages: cis, 0.15 M KCl, pH 7.4
[1] = 0.5 μM, cis, negative voltages, 0.15 M KCl, pH 7.4
[2] = 0.5 μM, trans, +10 mV to +35 mV, 0.15 M KCl, pH 7.4

tetraarginine [R4] was tested, and the “binding to pore” value (gpPorA; 10 μM, cis/trans, 0.15 M KCl, pH 7.4) was “weak electrostatic binding”, the “frequency of the blockage events” value (gpPorA; 10 μM, cis, negative voltages to −75 mV, 0.15 M KCl, pH 7.4) was “increased with the voltage” and the “ion current blockages” value (gpPorA; 10 μM, cis, positive voltages, 0.15 M KCl, pH 7.4) was “No peptide-induced ion current blockages were detected”. The “ion current blockages” value (gpPorA; 10 μM, cis, −25 mV, 0.15 M KCl, pH 7.4) was “occasional ion current blockages”, the “τoff (mean dwell time of blocking)” value (gpPorA; 10 μM, cis, −75 mV, 0.15 M KCl, 10 mM HEPES, pH 7.4, n = 3) was 165 ± 15 μs and the “ion current blockages” value (gpPorA; 10 μM, trans, higher positive voltages, 0.15 M KCl, pH 7.4) was “short, less frequent blockage events”. For the same substance, the “discrimination of R4 and R9 in competitive blocking” value (gpPorA; cis, −20 mV and −25 mV, pH 7.4) was “discriminated based on τoff”.
For nonaarginine [R9], the “ion current blockages” value (pPorA-C24) was “combination of strong and weak ion current blockages”, the “ion current blockages” value (gpPorA; 0.5 μM, cis, above +40 mV, 0.15 M KCl, pH 7.4) was “less frequent ion current blockages” and the “frequency of ion current blockages” value (gpPorA; 0.5 μM, cis, above −40 mV, 0.15 M KCl, pH 7.4) was “considerably reduced”. For the same substance, the “ion current blockage (block)” value (gpPorA; [1]) was 100%, the “ion current blockages” value (gpPorA; 0.5 μM, cis, pH 7.4, 0.15 M KCl, compared with pH 4.5) was “voltage-dependent well-defined ion current blockages” and the “ion current blockages” value (gpPorA; 0.5 μM, cis, −5 mV, −10 mV and −15 mV, pH 4.5, citrate buffer, 0.15 M KCl) was “short-lived, less frequent ion current blockages”. For the same substance, the “pore state on peptide addition” value (gpPorA; 0.5 μM, cis, −5 mV, 0.15 M KCl, pH 7.4) was “predominantly remained closed”, the “voltage dependence of kon and koff” value (gpPorA; 0.5 μM, cis, −10 mV to −35 mV, 0.15 M KCl, pH 7.4) was “increased with the voltage” and the “ion current blockages” value (gpPorA; 0.5 μM, cis, −20 mV and −25 mV, pH 4.5, citrate buffer, 0.15 M KCl) was “no prominent blockage events”. The “ion current blockage (block)” value (gpPorA; [2]) was 100%, the “voltage dependence of kon and koff” value (gpPorA; [2]) was “an increase in the kon and koff” and the τoff (gpPorA; 0.5 μM, trans, +10 mV, 0.15 M KCl, 10 mM HEPES, pH 7.4, n = 3) was 35 ± 3 ms. For the same substance, the “ion current blockages against the electrophoretic pulling” value (gpPorA; 0.5 μM, trans, negative voltages, 0.15 M KCl, pH 7.4) was “ion current blockages against the electrophoretic pulling was observed”, the “asymmetry in peptide binding/translocation between cis and trans sides” value (gpPorA; 0.5 μM, 0.15 M KCl, pH 7.4) was “well-defined asymmetry” and the “ion current blockages” value (gpPorA; 1 μM, cis, added after D9 to the same pores, 0.15 M KCl, pH 7.4) was “voltage-dependent intense blockage events”. The τoff (gpPorA; 100 μM, cis, −10 mV, 1 M KCl, 10 mM HEPES, pH 7.4, n = 3) was 0.14 ± 0.02 ms, the “ion current blockage (block)” value (gpPorA; 100 μM, cis, −10 mV, 1 M KCl, pH 7.4) was roughly 70% and the “ion current blockages” value (gpPorA; 100 μM, cis, −20 mV, −30 mV and −50 mV, 1 M KCl, pH 7.4) was “less frequent to unresolved ion current blockages”. For the same substance, the “discrimination of R4 and R9 in competitive blocking” value (gpPorA; cis, −20 mV and −25 mV, pH 7.4) was “discriminated based on τoff”, the “ion current blockages” value (pPorA-A24; 0.5 μM, cis, −5 mV to −20 mV, 0.15 M KCl, pH 7.4) was “ion current blockages exclusively at negative voltages” and the “binding affinity” value (pPorA-A24; directly formed pPorA compared to self-assembled gpPorA) was “less affinity”.
For hexaarginine [R6], the “ion current blockages” value (pPorA-C24) was “combination of strong and weak ion current blockages”, the “blockage events” value (gpPorA; 0.5 μM, cis, above −25 mV, 0.15 M KCl, pH 7.4) was “not resolved accurately” and the “blockage events” value (gpPorA; 0.5 μM, cis, higher positive voltages, 0.15 M KCl, pH 7.4) was “no blockage events were observed”. The “ion current blockage (block)” value (gpPorA; [1]) was 100%, the “frequency of blockage events” value (gpPorA; 0.5 μM, cis, −5 mV to −25 mV, 0.15 M KCl, pH 7.4) was “decreased with an increase in the voltage” and the “ion current blockages” value (gpPorA; 0.5 μM, trans, 0.15 M KCl, pH 7.4) was “time-resolved ion current blockages”. For the same substance, the “asymmetry in peptide binding/translocation between cis and trans sides” value (gpPorA; 0.5 μM, 0.15 M KCl, pH 7.4) was “no significant asymmetry” and the Kd (gpPorA; read-out: KDcis, cis, −10 mV, 0.15 M KCl, pH 7.4) was 5.19 µM.
With nonaaspartate [D9] the “ion current blockages” value (gpPorA; 100 μM, cis, different peptide concentrations and voltages, 0.15 M KCl, pH 7.4) was “did not produce any ion current blockages”, the “ion current blockages” value (pPorA-K24; 0.5 μM) was “did not produce defined ion current blockages” and the “ion current blockages” value (pPorA-K24; 10 μM, +50 mV) was “very short, less frequent ion current blockage”. For the same substance, the “ion current blockages” value (pPorA-K24; 10 μM, negative voltages) was “no ion current blockages were observed” and the “binding affinity” value (pPorA-K24; compared with R9 binding to cation-selective gpPorA (C24)) was “weak D9 peptide binding”.
